What was measured:
Conditions in all cases: in vivo
Rattus norvegicus [1] = assay: Tissue uptake (kidneys) of [125I]- after administration of [125I]-labeled compound to immature female rats (n=4) in the absence of 60 microg coinjected estradiol after 5 hours; assay type: ADME, organism-based, Kidney
Method in brief: (§1)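 Immature female Fischer rats, 24 days old, 55-60 g, unanesthetized in retention cages, given HPLC-purified 125I-labeled steroid (3 μCi, 111 kBq) via lateral tail vein in 200 μL of 9% ethanol-saline with 1% Tween-80. The blocking group was coinjected with 60 μg unlabeled estradiol and sampled at 1 h. Animals were killed under ether at 0.5-24 h. Tissues were KCl-washed, blotted, weighed and gamma-counted. Results are % ID/g, with variation as small-sample-corrected %CV.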

Rattus norvegicus [2] = assay: Tissue uptake (plasma) of [125I]- after administration of [125I]-labeled compound to immature female rats (n=4) in the absence of 60 microg coinjected estradiol after 2 hours; assay type: ADME, organism-based; method in brief: as §1
Rattus norvegicus [3] = assay: Tissue uptake (plasma) of [125I]- after administration of [125I]-labeled compound to immature female rats (n=4) in the absence of 60 microg coinjected estradiol after 5 hours; assay type: ADME, organism-based
Method in brief: (§2)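 Immature female Fischer rats, 24 days old, 55-60 g, unanesthetized in retention cages, got HPLC-purified n.c.a. 125I-labeled steroid (3 μCi, 111 kBq) by lateral tail vein. Dose was given in 200 μL saline with 9% ethanol and 1% Tween-80. Deep ether anesthesia, axillary artery cut; tissues KCl-washed, blotted, weighed, gamma-counted as % ID/g; variation as small-sample-corrected %CV.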

Rattus norvegicus [4] = assay: Tissue uptake (plasma) of [125I]- after administration of [125I]-labeled compound to immature female rats (n=5) in the absence of 60 microg coinjected estradiol after 1 hour; assay type: ADME, organism-based; method in brief: as §2
Rattus norvegicus [5] = assay: Tissue uptake (blood) of [125I]- after administration of [125I]-labeled compound to immature female rats (n=4) in the absence of 60 microg coinjected estradiol. (5 hours after injection) (% coefficient of variation); assay type: ADME, organism-based; method in brief: as §1
Rattus norvegicus [6] = assay: Tissue uptake (uterus) of [125I]- after administration of [125I]-labeled compound to immature female rats (n=3) in the absence of 60 microg coinjected estradiol after 24 hours; assay type: ADME, organism-based; method in brief: as §2
Rattus norvegicus [7] = assay: Tissue uptake (uterus) of [125I]- after administration of [125I]-labeled compound to immature female rats (n=3) in the absence of 60 microg coinjected estradiol. (0.5 hours after injection) (% coefficient of variation); assay type: ADME, organism-based; method in brief: as §2
Rattus norvegicus [8] = assay: Tissue uptake (brain) of [125I]- after administration of [125I]-labeled compound to immature female rats (n=5) in the absence of 60 microg coinjected estradiol after 1 hour; assay type: ADME, organism-based; method in brief: as §1
Rattus norvegicus [9] = assay: Tissue uptake (blood) of [125I]- after administration of [125I]-labeled compound to immature female rats (n=4) in the absence of 60 microg coinjected estradiol after 5 hours; assay type: ADME, organism-based; method in brief: as §1
Rattus norvegicus [10] = assay: Tissue uptake (brain) of [125I]- after administration of [125I]-labeled compound to immature female rats (n=3) in the presence of 60 microg coinjected estradiol after 1 hour; assay type: ADME, organism-based; method in brief: as §1
Rattus norvegicus [11] = assay: Tissue uptake (brain) of [125I]- after administration of [125I]-labeled compound to immature female rats (n=4) in the absence of 60 microg coinjected estradiol after 5 hours; assay type: ADME, organism-based; method in brief: as §1
Rattus norvegicus [12] = assay: Tissue uptake (uterus) of [125I]- after administration of [125I]-labeled compound to immature female rats (n=3) in the absence of 60 microg coinjected estradiol. (24 hours after injection) (% coefficient of variation); assay type: ADME, organism-based; method in brief: as §2

Row | SMILES | ID/g (Rattus norvegicus [1]) [%] | ID/g (Rattus norvegicus [2]) [%] | ID/g (Rattus norvegicus [3]) [%] | ID/g (Rattus norvegicus [4]) [%] | ID/g (Rattus norvegicus [5]) [%] | ID/g (Rattus norvegicus [6]) [%] | ID/g (Rattus norvegicus [7]) [%] | ID/g (Rattus norvegicus [8]) [%] | ID/g (Rattus norvegicus [9]) [%] | ID/g (Rattus norvegicus [10]) [%] | ID/g (Rattus norvegicus [11]) [%] | ID/g (Rattus norvegicus [12]) [%]
1 | C[C@@H]1Cc2cc(O)ccc2[C@H]2CC[C@]3(C)[C@@H](O)[C@H](I)C[C@H]3[C@H]12 | 0.25 | 0.49 | 0.41 | 0.58 | 0.28 | 1.64 | 4.32 | – | – | – | – | –
2 | CCO[C@H]1C[C@]2(C)[C@@H](O)[C@H](I)C[C@H]2[C@@H]2CCc3cc(O)ccc3[C@H]21 | – | – | – | – | – | – | – | 0.39 | 0.7 | 0.42 | 0.14 | 1.64
